# Measurements as given in ChEMBL document CHEMBL3352362, “Discovery of a novel, first-in-class, orally bioavailable azaindole inhibitor (VX-787) of influenza PB2” (J Med Chem, 2014).
# pEC50, pKd: −log10 of the molar value.
# Key:
# Influenza A virus [1] = assay: Antiviral activity against Influenza A virus (A/Puerto Rico/8/1934(H1N1)) infected in cells assessed as reduction in multiplication of virus-specific RNA molecules using branched-chain DNA; assay type: functional
# Method in brief: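 Viral RNA replication in infected cells quantified by the bDNA QuantiGene method with strand-specific probes for positive- or negative-strand RNA. EC90 is the compound concentration giving viral RNA levels equal to 10% of control wells.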
# [2] = biological target: Polymerase basic protein 2 (Influenza A virus (strain A/Puerto Rico/8/1934 H1N1), UniProt P03428); assay: Binding affinity to influenza A virus (A/Puerto Rico/8/1934(H1N1)) PB2 by competition binding fluorescence polarization (FP) assay
# Sequence of Polymerase basic protein 2 (P03428 whole entry, the tested form may be a part): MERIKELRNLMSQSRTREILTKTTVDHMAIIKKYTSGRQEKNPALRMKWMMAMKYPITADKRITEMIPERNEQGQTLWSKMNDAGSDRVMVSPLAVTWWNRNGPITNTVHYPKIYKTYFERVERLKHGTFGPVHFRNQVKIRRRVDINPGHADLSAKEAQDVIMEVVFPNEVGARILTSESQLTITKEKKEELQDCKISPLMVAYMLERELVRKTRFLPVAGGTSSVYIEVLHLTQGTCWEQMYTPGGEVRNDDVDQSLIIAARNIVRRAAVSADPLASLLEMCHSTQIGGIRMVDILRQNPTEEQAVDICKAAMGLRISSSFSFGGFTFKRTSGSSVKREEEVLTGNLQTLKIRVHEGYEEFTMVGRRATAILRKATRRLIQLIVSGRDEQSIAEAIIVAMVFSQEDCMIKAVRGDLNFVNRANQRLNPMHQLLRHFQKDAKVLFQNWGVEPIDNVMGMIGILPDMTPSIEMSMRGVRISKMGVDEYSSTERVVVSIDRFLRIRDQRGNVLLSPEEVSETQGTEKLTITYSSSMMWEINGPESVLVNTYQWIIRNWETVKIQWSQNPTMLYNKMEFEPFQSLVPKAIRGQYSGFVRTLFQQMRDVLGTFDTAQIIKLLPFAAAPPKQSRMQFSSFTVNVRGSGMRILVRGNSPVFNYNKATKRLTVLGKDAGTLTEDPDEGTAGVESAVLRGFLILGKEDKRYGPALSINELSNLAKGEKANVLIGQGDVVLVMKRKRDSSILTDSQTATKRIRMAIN
# Method in brief: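 Fluorescence polarization competition binding assay measuring affinity for the cap-binding domain of the PB2 subunit.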
# Influenza A virus [3] = assay: Antiviral activity against Influenza A virus (A/Puerto Rico/8/1934(H1N1)) infected in MDCK cells assessed as cell protection after 72 hrs by cytopathic effect assay; assay type: functional, organism-based
# Method in brief: (§1)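 MDCK cells incubated with test compound and influenza A virus for 72 h (3-day CPE format). Cell viability read by an ATP end point. EC50 is the concentration giving 50% cell protection; mean of N = 3 or greater.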
# [4] = AUC in mouse at 30 mg/kg; assay type: ADME, organism-based; set-up: dose 30 mg/kg; conditions: plasma
# [5] = Clearance in rat at 3 mg/kg, iv; assay type: ADME, organism-based; set-up: dose 3 mg/kg, route intravenous; conditions: in vivo
# [6] = Cmax in mouse at 30 mg/kg; assay type: ADME, organism-based; set-up: dose 30 mg/kg; conditions: in vivo
# [7] = Cmax in rat at 3 mg/kg, po; assay type: ADME, organism-based; set-up: dose 3 mg/kg, route oral; conditions: in vivo
# [8] = Oral bioavailability in rat at 3 mg/kg; assay type: ADME, organism-based; conditions: in vivo
# [9] = AUC in rat at 3 mg/kg, po; assay type: ADME, organism-based; set-up: dose 3 mg/kg, route oral; conditions: plasma
# [10] = Half life in rat at 3 mg/kg, iv; assay type: ADME, organism-based; set-up: dose 3 mg/kg, route intravenous; conditions: in vivo
# [11] = Antiviral activity against Influenza A virus A/New York/18/2009 infected in MDCK cells assessed as cell protection after 3 days by cytopathic effect assay; assay type: functional, cell-based, Influenza A virus (A/New York/18/2009(H1N1)); conditions: 72 h; method in brief: as §1
# [12] = Antiviral activity against Influenza A virus A/Texas/48/2009 infected in MDCK cells assessed as cell protection after 3 days by cytopathic effect assay; assay type: functional, cell-based, Influenza A virus (A/Texas/48/2009(H1N1)); conditions: 72 h; method in brief: as §1
# Influenza A virus [13] = assay: Antiviral activity against Influenza A virus A/Puerto Rico/8/34 infected in MDCK cells assessed as cell protection after 3 days by cytopathic effect assay; assay type: functional, organism-based; conditions: A/Puerto Rico/8/1934(H1N1), 72 h; method in brief: as §1
# [14] = Antiviral activity against Influenza A virus A/Georgia/20/2006 infected in MDCK cells assessed as cell protection after 3 days by cytopathic effect assay; assay type: functional, cell-based, Influenza A virus (A/Georgia/20/2006(H1N1)); conditions: 72 h; method in brief: as §1
# [15] = Antiviral activity against Influenza A virus A/Mexico/4108/2009 infected in MDCK cells assessed as cell protection after 3 days by cytopathic effect assay; assay type: functional, cell-based, Influenza A virus (A/Mexico/4108/2009(H1N1)); conditions: 72 h; method in brief: as §1
# [16] = Antiviral activity against Influenza A virus A/California/07/2009 infected in MDCK cells assessed as cell protection after 3 days by cytopathic effect assay; assay type: functional, cell-based, Influenza A virus (A/California/07/2009(H1N1)); conditions: 72 h; method in brief: as §1
Compound,EC90 (Influenza A virus [1]) [nM],pKd [2],pEC50 (Influenza A virus [3]),clearance [5] [mL/min/kg],also measured
COCC[C@]1(C(=O)O)CCCC[C@@H]1Nc1nc(-c2c[nH]c3ncc(Cl)cc23)ncc1F (racemic),90,8.05,7.74,,
CC(O)C(=O)N[C@@H]1CCC[C@H](Nc2nc(-c3c[nH]c4ncc(Cl)cc34)ncc2F)C1 (some centres undefined),240,6.40,7.07,,
C[C@]1(C(=O)O)CCCC[C@@H]1Nc1nc(-c2c[nH]c3ncc(F)cc23)ncc1F,140,> 8.70,7.74,,
O=C(O)[C@H]1C2CCC(CC2)[C@@H]1Nc1nc(-c2c[nH]c3ncc(Cl)cc23)ncc1F,1,> 8.30,9.00,32,AUC [4]: 10000 ng·h/mL; Cmax [6]: 3700 ng/mL; Cmax [7]: 30 ng/mL; bioavailability [8]: 24%; AUC [9]: 300 ng·h/mL; half-life [10]: 3.9 h
NC(=O)CN1CCC[C@H](Nc2nc(-c3c[nH]c4ncc(Cl)cc34)ncc2F)C1,20,7.10,7.09,182,
O=C(NC1CCOCC1)N[C@@H]1CCC[C@H](Nc2nc(-c3c[nH]c4ncc(F)cc34)ncc2F)C1,160,6.40,7.22,,
CC(=O)N[C@@H]1CCC[C@H](Nc2nc(-c3c[nH]c4ncc(Cl)cc34)ncc2F)C1,25,7.15,7.44,,
COCC(=O)N[C@@H]1CCC[C@H](Nc2nc(-c3c[nH]c4ncc(F)cc34)ncc2F)C1,90,6.70,7.35,,
CS(=O)(=O)N1CCCC[C@@H]1CNc1nc(-c2c[nH]c3ncc(Cl)cc23)ncc1F,540,7.00,6.18,152,half-life [10]: 0.4 h
CN(C)C(=O)N[C@@H]1CCC[C@H](Nc2nc(-c3c[nH]c4ncc(F)cc34)ncc2F)C1,6,6.40,8.70,,
Fc1cnc(-c2c[nH]c3ncc(Cl)cc23)nc1NC1CCCCC1,2370,6.52,5.79,,
O=C(N[C@@H]1CCC[C@H](Nc2nc(-c3c[nH]c4ncccc34)ncc2F)C1)N1CCOCC1,200,,7.01,,
N[C@H]1CCCC[C@@H]1Nc1nc(-c2c[nH]c3ncc(Cl)cc23)ncc1F,2480,7.05,6.21,,
Fc1cnc(-c2c[nH]c3ncc(Cl)cc23)nc1NC1CCCC1,> 10000,6.15,< 4.70,,
CN(C)c1cnc2[nH]cc(-c3ncc(F)c(N[C@H]4CCC[C@@H](NC(=O)N5CCOCC5)C4)n3)c2c1,> 3000,,5.90,,
NC12CC3CC(CC(C3)C1)C2 [AMANTADINE],,,,,pEC50 [11]: < 5.00; pEC50 [12]: < 5.00; pEC50 (Influenza A virus [13]): < 5.00; pEC50 [14]: < 5.00; pEC50 [15]: < 5.00; pEC50 [16]: < 5.00
Cc1cnc2[nH]cc(-c3ncc(F)c(N[C@H]4CCC[C@@H](NC(=O)N5CCOCC5)C4)n3)c2c1,13,,8.00,78,
O=C(N[C@@H]1CCC[C@H](Nc2nc(-c3c[nH]c4ncc(F)cc34)ncc2F)C1)N1CCOCC1,12,6.40,8.40,22,AUC [4]: 180000 ng·h/mL; Cmax [6]: 18200 ng/mL; Cmax [7]: 200 ng/mL; bioavailability [8]: 46%; AUC [9]: 1100 ng·h/mL; half-life [10]: 1.7 h
O=C(O)[C@H]1[C@H]2CC[C@H](C2)[C@@H]1Nc1nc(-c2c[nH]c3ncc(Cl)cc23)ncc1F (racemic),6,> 8.70,> 8.70,,
O=C(O)[C@H]1CCCC[C@@H]1Nc1nc(-c2c[nH]c3ncc(Cl)cc23)ncc1F (racemic),187,> 8.70,6.87,16,Cmax [7]: 30 ng/mL; bioavailability [8]: 7%; AUC [9]: 200 ng·h/mL; half-life [10]: 1 h

Compound,EC90 (Influenza A virus [1]) [nM],pKd [2],pEC50 (Influenza A virus [3]),clearance [5] [mL/min/kg],also measured
N[C@@H]1CCCC[C@H]1Nc1nc(-c2c[nH]c3ncc(Cl)cc23)ncc1F,,5.31,< 4.70,,
Cn1cncc1C(=O)N[C@@H]1CCC[C@H](Nc2nc(-c3c[nH]c4ncc(F)cc34)ncc2F)C1,5,7.05,8.70,22,AUC [4]: 19000 ng·h/mL; Cmax [6]: 13000 ng/mL; Cmax [7]: 600 ng/mL; bioavailability [8]: 100%; AUC [9]: 3700 ng·h/mL; half-life [10]: 2 h
O=C(CN1CCOCC1)N[C@@H]1CCC[C@H](Nc2nc(-c3c[nH]c4ncc(Cl)cc34)ncc2F)C1,380,6.70,7.00,,
COCC(=O)N[C@@H]1CCC[C@H](Nc2nc(-c3c[nH]c4ncc(Cl)cc34)ncc2F)C1,20,7.15,7.36,,
O=C(O)[C@H]1[C@@H]2CC[C@@H](C2)[C@@H]1Nc1nc(-c2c[nH]c3ncc(Cl)cc23)ncc1F (racemic),21,> 8.70,8.10,,
CC(=O)N[C@H]1CCCC[C@@H]1Nc1nc(-c2c[nH]c3ncc(Cl)cc23)ncc1F,1460,7.00,7.36,,
CC(=O)c1cnc2[nH]cc(-c3ncc(F)c(N[C@H]4CCC[C@@H](NC(=O)N5CCOCC5)C4)n3)c2c1,> 3000,,< 5.00,,
C[C@]1(C(=O)O)CCCC[C@@H]1Nc1nc(-c2c[nH]c3ncc(Cl)cc23)ncc1F (racemic),59,> 8.70,7.96,24,AUC [4]: 2400 ng·h/mL; Cmax [6]: 1300 ng/mL; Cmax [7]: 200 ng/mL; bioavailability [8]: 82%; AUC [9]: 2200 ng·h/mL; half-life [10]: 3.2 h
COCCC(=O)N1CCC[C@H](Nc2nc(-c3c[nH]c4ncc(Cl)cc34)ncc2F)C1,320,7.00,7.89,88,half-life [10]: 0.7 h
OC[C@H](O)CN1CCC[C@H](Nc2nc(-c3c[nH]c4ncc(Cl)cc34)ncc2F)C1,360,6.40,6.57,56,AUC [4]: 6500 ng·h/mL; Cmax [6]: 1200 ng/mL; half-life [10]: 2.3 h
NC(=O)[C@H]1CCCC[C@@H]1Nc1nc(-c2c[nH]c3ncc(Cl)cc23)ncc1F (racemic),3130,7.52,,,
O=C(N[C@@H]1CCC[C@H](Nc2nc(-c3c[nH]c4ncc(C(F)(F)F)cc34)ncc2F)C1)N1CCOCC1,3,,8.52,81,
Cn1cncc1C(=O)N[C@@H]1CCC[C@H](Nc2nc(-c3c[nH]c4ncc(Cl)cc34)ncc2F)C1,3,7.70,8.70,,
C[C@H](Nc1nc(-c2c[nH]c3ncc(Cl)cc23)ncc1F)C(=O)N(C)C,1130,7.00,6.29,,
COc1cnc2[nH]cc(-c3ncc(F)c(N[C@H]4CCC[C@@H](NC(=O)N5CCOCC5)C4)n3)c2c1,170,,7.02,,
Fc1cnc(-c2c[nH]c3ncc(Cl)cc23)nc1NC1CCCNC1 (centres undefined),,,5.73,,
CCc1cnc2[nH]cc(-c3ncc(F)c(N[C@H]4CCC[C@@H](NC(=O)N5CCOCC5)C4)n3)c2c1,260,,7.60,,
O=C(N[C@@H]1CCC[C@H](Nc2nc(-c3c[nH]c4ncc(Cl)cc34)ncc2F)C1)N1CCOCC1,5,6.30,8.70,59,
CC(=O)N1CCC[C@H](CNc2nc(-c3c[nH]c4ncc(Cl)cc34)ncc2F)C1,540,6.52,6.40,,
